This is an account of results in ChEMBL document CHEMBL2034946, “Synthesis and biological evaluation of cyclic sulfamide derivatives as 11β-hydroxysteroid dehydrogenase 1 inhibitors” (ACS Med Chem Lett, 2012).

The nature of data set [1]: Metabolic stability in human liver microsomes assessed as compound remaining after 30 mins. It counts as ADME, Microsome. The note with it: read-out: Stability. In a few lines: (§1)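 Human and rat liver microsomes incubated with compound for 30 min; stability reported as percent parent compound remaining.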
A general note: Microsomes from liver hold many membrane-bound enzymes, among them those of drug oxidation.

The target of data set [2] is 11-beta-hydroxysteroid dehydrogenase 1 (Mus musculus, UniProt P50172). Nature of the data set: Inhibition of mouse 11beta-HSD1 expressed in CHO-K1 cells using cortisone as substrate after 3 hrs by HTRF assay. It counts as cell-based. In a few lines: (§2)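 Cells overexpressing human or mouse 11β-HSD1 incubated with cortisone plus compound for 3 h; cortisol measured by HTRF. IC50 fitted from concentration-dependent inhibition curves; means ± SEM of triplicate experiments.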
Sequence of 11-beta-hydroxysteroid dehydrogenase 1 (Mus musculus, UniProt P50172) (P50172 whole entry): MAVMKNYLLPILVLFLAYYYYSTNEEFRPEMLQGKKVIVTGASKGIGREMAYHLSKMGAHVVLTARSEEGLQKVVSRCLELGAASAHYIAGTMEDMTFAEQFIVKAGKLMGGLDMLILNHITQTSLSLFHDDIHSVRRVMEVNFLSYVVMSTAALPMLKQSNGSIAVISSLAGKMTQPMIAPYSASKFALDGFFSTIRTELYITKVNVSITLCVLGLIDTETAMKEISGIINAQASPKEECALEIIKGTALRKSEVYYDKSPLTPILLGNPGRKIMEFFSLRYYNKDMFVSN
For orientation: Time-resolved FRET reads energy transfer from a long-lived donor to a nearby acceptor.

The target of data set [3] is 11-beta-hydroxysteroid dehydrogenase 1 (Homo sapiens, UniProt P28845). Nature of the data set: Inhibition of human 11beta-HSD1 expressed in CHO-K1 cells using cortisone as substrate after 3 hrs by HTRF assay. It counts as cell-based. The note with it: read-out: IC50. The method, boiled down:
as §2

The test system of data set [4] is Mus musculus. Nature of the data set: Ex-vivo inhibition of 11betaHSD1 in C57BL/6 mouse fat at 20 mg/kg, po after 2 hrs by ELISA. It counts as functional. To be noted: C57BL/6, 2 h. In a few lines: (§3)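 Normal mice dosed orally (1, 5, 10 or 20 mpk); 11β-HSD1 activity in fat tissue measured ex vivo 2 h post-dose.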
For orientation: ELISA stands for enzyme-linked immunosorbent assay.

For data set [5], the system named is Mus musculus. Description: Ex-vivo inhibition of 11betaHSD1 in C57BL/6 mouse liver at 20 mg/kg, po after 2 hrs by ELISA. It counts as functional. To be noted: C57BL/6, Liver. The method, boiled down: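 Normal mice given 20 mpk orally; liver tissue taken 2 h after dosing and 11β-HSD1 activity measured ex vivo as % inhibition relative to vehicle.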
Data set [6] is described as follows: Metabolic stability in rat liver microsomes assessed as compound remaining after 30 mins. Type of data set: ADME, Microsome. To be noted: read-out: Stability. The method, boiled down:
as §1

Data set [7] can be described thus: Oral bioavailability in Sprague-Dawley rat at 10 mg/kg. Type of data set: ADME, organism-based. To be noted: in vivo.
For data set [8], the system named is Mus musculus. Description: Ex-vivo inhibition of 11betaHSD1 in C57BL/6 mouse fat at 1 mg/kg, po after 2 hrs by ELISA. The note with it: C57BL/6, 2 h. It counts as functional. The method, boiled down: as §3
A short description of data set [9]: Metabolic stability in plasma at 10 uM after 30 mins. It counts as ADME, cell-free. To be noted: read-out: Stability. In a few lines: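 Compound incubated in plasma for 30 min; stability given as percent remaining.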
The test system of data set [10] is Mus musculus. Nature of the data set: Ex-vivo inhibition of 11betaHSD1 in C57BL/6 mouse fat at 10 mg/kg, po after 2 hrs by ELISA. It counts as functional. The note with it: C57BL/6, 2 h. The method, boiled down: as §3
Data set [11] deals with Cynomolgus monkey. Description: Ex-vivo inhibition of 11beta-HSD1 in cynomolgus monkey inguinal fat at 10 mg/kg, po after 2 hrs by ELISA. It counts as functional. The note with it: Macaca fascicularis. The method, boiled down:
(§4)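 Cynomolgus monkeys dosed orally at 10 mpk; 11β-HSD1 activity measured ex vivo in shoulder, inguinal and abdominal cavity fat at 2 h. Means, n = 2 monkeys per group, versus vehicle.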

Data set [12] is described as follows: AUC in cynomolgus monkey at 10 mg/kg, po. It counts as ADME, organism-based, Macaca fascicularis. Also on record: dose 10 mg/kg, route oral. To be noted: plasma.
The nature of data set [13]: Cmax in Sprague-Dawley rat at 10 mg/kg, po. It counts as ADME, organism-based. Further details: dose 10 mg/kg, route oral. The note with it: in vivo.
Data set [14] can be described thus: Aqueous solubility of the compound. It counts as physicochemical. To be noted: buffer.
Data set [15] deals with T1, 11-beta-hydroxysteroid dehydrogenase type 2 (Homo sapiens) (UniProt P80365).
T1 sequence (whole entry): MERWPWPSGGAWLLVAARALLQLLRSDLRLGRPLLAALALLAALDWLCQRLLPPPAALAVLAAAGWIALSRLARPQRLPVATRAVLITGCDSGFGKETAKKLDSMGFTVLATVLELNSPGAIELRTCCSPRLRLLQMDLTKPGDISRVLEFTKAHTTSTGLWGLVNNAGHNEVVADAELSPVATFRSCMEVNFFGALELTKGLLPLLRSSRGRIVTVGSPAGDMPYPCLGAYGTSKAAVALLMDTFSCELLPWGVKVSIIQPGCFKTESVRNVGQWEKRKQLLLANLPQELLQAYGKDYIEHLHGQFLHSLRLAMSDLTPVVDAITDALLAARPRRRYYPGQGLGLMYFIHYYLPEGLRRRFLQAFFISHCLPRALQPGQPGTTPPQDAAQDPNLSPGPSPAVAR
Nature of the data set: Inhibition of human 11beta-HSD2 expressed in HEK293 cells using […] as substrate at 10 uM after 24 hrs by HTRF assay. Type of data set: cell-based.

A short description of data set [16]: Clearance in Sprague-Dawley rat at 10 mg/kg, po. The note with it: in vivo. It counts as ADME, organism-based. Further details: dose 10 mg/kg, route oral.
The target in data set [17] is T2, Cytochrome P450 1A2 (Homo sapiens, UniProt P05177).
T2 sequence (P05177 whole entry): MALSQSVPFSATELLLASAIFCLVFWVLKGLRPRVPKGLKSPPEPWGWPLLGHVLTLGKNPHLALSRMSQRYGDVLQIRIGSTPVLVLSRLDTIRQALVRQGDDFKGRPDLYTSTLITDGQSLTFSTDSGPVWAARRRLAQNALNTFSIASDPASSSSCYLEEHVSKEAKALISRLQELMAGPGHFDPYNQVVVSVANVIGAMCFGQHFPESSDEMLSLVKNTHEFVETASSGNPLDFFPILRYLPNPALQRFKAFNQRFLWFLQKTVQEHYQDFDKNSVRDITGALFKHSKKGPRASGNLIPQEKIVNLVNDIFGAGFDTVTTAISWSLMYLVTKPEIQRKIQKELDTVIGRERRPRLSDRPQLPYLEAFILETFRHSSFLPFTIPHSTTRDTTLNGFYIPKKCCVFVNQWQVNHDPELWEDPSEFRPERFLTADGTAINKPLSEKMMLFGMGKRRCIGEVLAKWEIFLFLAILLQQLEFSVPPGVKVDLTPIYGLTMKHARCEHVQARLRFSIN
Nature of the data set: Inhibition of CYP1A2 incubated for 20 mins prior to substrate addition measured after 20 mins by fluorimetric assay. Type of data set: ADME.

Data set [18] is described as follows: AUC in Sprague-Dawley rat at 10 mg/kg, po. The note with it: plasma. Also on record: dose 10 mg/kg, route oral. It counts as ADME, organism-based.
Data set [19] can be described thus: Terminal elimination half life in cynomolgus monkey at 10 mg/kg, po. Also on record: dose 10 mg/kg, route oral. It counts as ADME, organism-based, Macaca fascicularis. To be noted: in vivo, read-out: beta t1/2 (converted).
Data set [20] deals with Cytochrome P450 3A4 (Homo sapiens, UniProt P08684). Description: Inhibition of CYP3A4 incubated for 20 mins prior to substrate addition measured after 20 mins by fluorimetric assay. It counts as ADME.
Sequence of Cytochrome P450 3A4 (P08684 whole entry): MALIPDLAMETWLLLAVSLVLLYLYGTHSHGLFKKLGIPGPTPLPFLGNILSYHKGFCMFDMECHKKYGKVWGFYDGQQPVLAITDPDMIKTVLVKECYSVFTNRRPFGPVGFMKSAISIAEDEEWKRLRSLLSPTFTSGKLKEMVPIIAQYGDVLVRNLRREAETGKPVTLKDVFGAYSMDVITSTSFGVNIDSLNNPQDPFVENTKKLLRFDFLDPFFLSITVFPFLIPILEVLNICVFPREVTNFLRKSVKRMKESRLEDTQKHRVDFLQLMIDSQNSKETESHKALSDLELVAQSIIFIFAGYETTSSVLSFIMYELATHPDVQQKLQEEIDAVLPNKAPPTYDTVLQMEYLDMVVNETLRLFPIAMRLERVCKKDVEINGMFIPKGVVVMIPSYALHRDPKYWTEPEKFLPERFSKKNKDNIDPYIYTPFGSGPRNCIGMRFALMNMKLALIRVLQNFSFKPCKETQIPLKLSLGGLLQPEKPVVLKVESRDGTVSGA
The subject of data set [21] is Cynomolgus monkey. Nature of the data set: Ex-vivo inhibition of 11beta-HSD1 in cynomolgus monkey shoulder fat at 10 mg/kg, po after 2 hrs by ELISA. Type of data set: functional. The note with it: Macaca fascicularis. The method, boiled down:
as §4

The nature of data set [22]: Terminal elimination half life in Sprague-Dawley rat at 10 mg/kg, po. Also on record: dose 10 mg/kg, route oral. It counts as ADME, organism-based. To be noted: in vivo, read-out: beta t1/2 (converted).
For data set [23], the system named is Mus musculus. Nature of the data set: Ex-vivo inhibition of 11betaHSD1 in po dosed C57BL/6 mouse fat after 2 hrs by ELISA. It counts as functional, organism-based. In a few lines:
as §3

Data set [24] deals with Cynomolgus monkey. Description: Ex-vivo inhibition of 11beta-HSD1 in cynomolgus monkey abdominal fat at 10 mg/kg, po after 2 hrs by ELISA. Type of data set: functional. To be noted: Macaca fascicularis, Abdomen. The method, boiled down:
as §4

Data set [25] can be described thus: Cmax in cynomolgus monkey at 10 mg/kg, po. It counts as ADME, organism-based, Macaca fascicularis. Also on record: dose 10 mg/kg, route oral. The note with it: in vivo.
The subject of data set [26] is Mus musculus. Nature of the data set: Ex-vivo inhibition of 11betaHSD1 in C57BL/6 mouse fat at 5 mg/kg, po after 2 hrs by ELISA. The note with it: C57BL/6, 2 h. Type of data set: functional. In a few lines:
as §3

Data set [27] deals with Cytochrome P450 2C19 (Homo sapiens, UniProt P33261). Description: Inhibition of CYP2C19 incubated for 20 mins prior to substrate addition measured after 20 mins by fluorimetric assay. It counts as ADME.
Sequence of Cytochrome P450 2C19 (P33261 whole entry): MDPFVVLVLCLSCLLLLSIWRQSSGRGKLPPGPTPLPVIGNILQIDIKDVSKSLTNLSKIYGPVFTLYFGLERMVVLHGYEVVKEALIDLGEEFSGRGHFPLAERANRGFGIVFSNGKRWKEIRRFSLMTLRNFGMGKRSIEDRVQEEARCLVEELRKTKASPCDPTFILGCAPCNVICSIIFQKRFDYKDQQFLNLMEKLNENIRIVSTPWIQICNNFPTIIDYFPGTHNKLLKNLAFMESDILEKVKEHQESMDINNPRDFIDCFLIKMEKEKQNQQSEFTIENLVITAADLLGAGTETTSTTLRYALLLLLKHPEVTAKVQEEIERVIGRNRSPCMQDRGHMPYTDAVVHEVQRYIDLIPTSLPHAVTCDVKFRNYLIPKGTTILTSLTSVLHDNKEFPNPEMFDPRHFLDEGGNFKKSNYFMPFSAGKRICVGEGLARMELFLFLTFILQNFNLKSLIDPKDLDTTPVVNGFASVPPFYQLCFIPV
The target in data set [28] is Cytochrome P450 2C9 (Homo sapiens, UniProt P11712). Nature of the data set: Inhibition of CYP2C9. Type of data set: ADME.
Sequence of Cytochrome P450 2C9 (P11712 whole entry): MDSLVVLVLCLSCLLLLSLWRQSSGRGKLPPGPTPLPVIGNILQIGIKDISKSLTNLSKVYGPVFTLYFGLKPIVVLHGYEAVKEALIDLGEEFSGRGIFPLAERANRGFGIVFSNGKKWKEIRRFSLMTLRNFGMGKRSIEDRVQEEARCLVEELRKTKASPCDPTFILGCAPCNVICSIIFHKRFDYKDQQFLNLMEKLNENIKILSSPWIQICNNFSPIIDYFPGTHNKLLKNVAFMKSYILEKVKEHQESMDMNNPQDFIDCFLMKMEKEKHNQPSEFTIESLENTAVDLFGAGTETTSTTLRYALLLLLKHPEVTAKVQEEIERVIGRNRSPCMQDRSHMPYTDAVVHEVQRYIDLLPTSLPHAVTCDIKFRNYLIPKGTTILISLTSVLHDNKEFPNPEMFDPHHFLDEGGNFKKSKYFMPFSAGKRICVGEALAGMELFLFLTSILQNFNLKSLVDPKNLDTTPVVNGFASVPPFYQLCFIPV
Data set [29] has as its target Cytochrome P450 2D6 (Homo sapiens, UniProt P10635). Description: Inhibition of CYP2D6 incubated for 20 mins prior to substrate addition measured after 20 mins by fluorimetric assay. It counts as ADME.

≈ marks a conversion by molar mass, not a printed value.

Sequence of 11-beta-hydroxysteroid dehydrogenase 1 (Homo sapiens, UniProt P28845) (P28845 whole entry): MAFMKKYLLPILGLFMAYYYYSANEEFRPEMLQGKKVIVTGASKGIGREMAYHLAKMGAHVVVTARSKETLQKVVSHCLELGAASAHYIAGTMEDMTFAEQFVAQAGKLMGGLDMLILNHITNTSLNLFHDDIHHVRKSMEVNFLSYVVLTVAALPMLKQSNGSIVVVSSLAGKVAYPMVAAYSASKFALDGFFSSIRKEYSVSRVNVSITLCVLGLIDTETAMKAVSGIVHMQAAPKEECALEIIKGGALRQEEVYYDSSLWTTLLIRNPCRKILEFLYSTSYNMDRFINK
Sequence of Cytochrome P450 2D6 (P10635 whole entry): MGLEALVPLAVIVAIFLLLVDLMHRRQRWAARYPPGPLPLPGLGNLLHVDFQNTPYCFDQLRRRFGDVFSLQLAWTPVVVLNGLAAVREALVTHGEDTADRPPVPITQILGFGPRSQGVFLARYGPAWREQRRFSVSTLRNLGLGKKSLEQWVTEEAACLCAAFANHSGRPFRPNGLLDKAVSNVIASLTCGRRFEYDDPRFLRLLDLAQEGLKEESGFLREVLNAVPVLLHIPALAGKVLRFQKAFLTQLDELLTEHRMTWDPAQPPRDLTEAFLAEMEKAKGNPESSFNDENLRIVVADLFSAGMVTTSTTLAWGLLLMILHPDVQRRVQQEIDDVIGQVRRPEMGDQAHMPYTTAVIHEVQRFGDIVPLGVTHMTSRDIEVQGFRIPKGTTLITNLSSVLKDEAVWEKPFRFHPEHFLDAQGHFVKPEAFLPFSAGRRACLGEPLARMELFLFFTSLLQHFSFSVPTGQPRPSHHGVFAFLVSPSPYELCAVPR

The term IC50 denotes the concentration that inhibits the measured activity by half. Broadly, the inhibition in vivo is the relative decrease from the control value, in per cent. For the compound `NC(=O)[C@]12CC3CC(C1)[C@@H](NC(=O)CN1CCCCN(c4c(Cl)cc(Cl)cc4Cl)S1(=O)=O)C(C3)C2`, the remaining at 0.5 h in data set [1] was found to be 40%; in [6], 26%. For the same compound, the IC50 in data set [2] and in [3] was 1 nM each time. For the same compound, the values for the inhibition in vivo at 20 mg/kg in data set [4] and in [5] were 59.9% and 51.4%, respectively.

For the compound `CC1CCN(c2c(Cl)cc(Cl)cc2Cl)S(=O)(=O)N1CC(=O)N[C@H]1C2CC3CC1C[C@](C(N)=O)(C3)C2` (mixture of isomers), the remaining at 0.5 h was 94% in data set [1] and 70% in data set [6]. In addition, the IC50 was 70 nM in data set [2] and 1 nM in data set [3]. In data set [4], the inhibition in vivo at 20 mg/kg stood at 74.5%.

Consider `NC(=O)[C@]12CC3CC(C1)[C@@H](NC(=O)CN1CCCN(c4ccccc4F)S1(=O)=O)C(C3)C2`, for which the IC50 worked out at 170 nM in data set [2] and 14 nM in data set [3].

With `NC(=O)[C@]12CC3CC(C1)[C@@H](NC(=O)CN1CCCN(c4cccc(F)c4)S1(=O)=O)C(C3)C2`, the results for the IC50 in [2] and in [3] were 140 nM and 50 nM, respectively.

The bioavailability is dose-corrected exposure relative to a reference, in per cent. For orientation: AUC means the area under the concentration-time curve, a measure of exposure. As a reminder, the Cmax is the peak of the concentration-time curve. As a reminder, the solubility is the dissolved amount per volume that the medium holds. One may read the inhibition as the relative decrease from the control value, in per cent. As usually defined, the CL/F is clearance divided by bioavailability, as obtained after extravascular dosing. In [7], `CC1CN(CC(=O)N[C@H]2C3CC4CC2C[C@](C(N)=O)(C4)C3)S(=O)(=O)N(c2c(Cl)cc(Cl)cc2Cl)C1` (mixture of isomers) came in with a bioavailability of 68.8%. For the same compound, in data set [8], the inhibition in vivo at 1 mg/kg amounted to 76.6%. The remaining at 0.5 h, 10 µM in data set [9] was 100%. For the same compound, the inhibition in vivo at 10 mg/kg is 90.7% in data set [10], 83% in data set [11], 87% in data set [21] and 81% in data set [24]. The values for the AUC in [12] and in [18] were 35600 ng·h/mL and 15700 ng·h/mL, respectively. Besides, the Cmax was determined as 3100 ng/mL in data set [13] and 6400 ng/mL in data set [25]. In addition, the concentration in solution in data set [14] (solubility) was 361 µM (≈ 204 µg/mL). Moreover, the inhibition was 20% in data set [15] and “Dose-dependent effect” in data set [23]. In [16], this compound had a CL/F of 11.7 mL/min/kg. Also, the INH in [17], in [20], in data set [27], in [28] and in data set [29] was greater than 100 µM each time. Also, the remaining at 0.5 h in data set [1] is 93%; in data set [6], 78%. The half-life is 3.4 h in data set [19] and 3.8 h in data set [22]. Further, the concentration for half-maximal inhibition (IC50) in data set [2] stood at 2 nM; in data set [3], 1 nM. Moreover, the inhibition in vivo at 20 mg/kg in data set [4] is 95.9%. This compound also returned an inhibition in vivo at 5 mg/kg in data set [26] of 90.4%.

As for `NC(=O)[C@]12CC3CC(C1)[C@@H](NC(=O)CN1CCN(c4c(Cl)cc(Cl)cc4Cl)S1(=O)=O)C(C3)C2`, the IC50 in [2] came to 409 nM; in data set [3], 187 nM.

Turning to `NC(=O)[C@]12CC3CC(C1)[C@@H](NC(=O)CN1CCCN(c4ccc(F)cc4)S1(=O)=O)C(C3)C2`, the IC50 is 15500 nM in data set [2] and 351000 nM in [3].

Turning to `C=C1CN(CC(=O)N[C@H]2C3CC4CC2C[C@](C(N)=O)(C4)C3)S(=O)(=O)N(c2c(Cl)cc(Cl)cc2Cl)C1`, the IC50 was determined as 8 nM in [2] and 14 nM in [3]. The compound further came in with an inhibition in vivo at 20 mg/kg in [4] of 82.1%.
